pIC50: −log10 of the molar value. Values after ≈ are worked out from the molar mass of the structure shown.
What was measured:
[1] = system: Klebsiella pneumoniae; assay: Inhibition of OXA-48 in Klebsiella pneumoniae assessed as meropenem antibacterial activity at 4 ug/ml after 16 to 20 hrs by CLSI-based microbroth dilution method (Rvb >= […] ug/ml)
[2] = Inhibition of bacterial KPC-2 using imipenem as substrate preincubated for 15 mins followed by susbtrate addition and measured after 10 mins by spectrophotometric method; design: species or system Bacteria
[3] = system: Klebsiella pneumoniae; assay: Inhibition of VIM-4 in Klebsiella pneumoniae assessed as meropenem antibacterial activity at 4 ug/ml after 16 to 20 hrs by CLSI-based microbroth dilution method (Rvb >= […] ug/ml)
[4] = Inhibition of bacterial VIM-2 using nitrocefin as substrate preincubated for 15 mins followed by susbtrate addition and measured after 10 mins by spectrophotometric method; design: species or system Bacteria
In short: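 Purified β-lactamase inhibition. IC50 values are the average of duplicates unless otherwise indicated.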

[5] = Inhibition of bacterial AmpC using nitrocefin as substrate preincubated for 15 mins followed by susbtrate addition and measured after 10 mins by spectrophotometric method; design: species or system Bacteria
[6] = Inhibition of bacterial OXA-48 using nitrocefin as substrate preincubated for 15 mins followed by susbtrate addition and measured after 10 mins by spectrophotometric method; design: species or system Bacteria
[7] = target: Beta-lactamase VIM-2 (Pseudomonas aeruginosa) (UniProt Q9K2N0); assay: Inhibition of VIM-2 in Pseudomonas aeruginosa assessed as meropenem antibacterial activity at 4 ug/ml after 16 to 20 hrs by CLSI-based microbroth dilution method (Rvb >= […] ug/ml)
[8] = system: Klebsiella pneumoniae; assay: Inhibition of KPC-2 in Klebsiella pneumoniae assessed as meropenem antibacterial activity at 4 ug/ml after 16 to 20 hrs by CLSI-based microbroth dilution method (Rvb >= […] ug/ml)

Question: What does the source list for `NC[C@H]1CC[C@H](CC(=O)N[C@H]2Cc3cccc(C(=O)O)c3OB2O)CC1`?
Answer: MIC [1]: 2 µg/mL (≈ 5.55 µM); pIC50 [2]: 7.00; MIC [3]: 8 µg/mL (≈ 22.2 µM); pIC50 [4]: 5.80; pIC50 [5]: 7.60; pIC50 [6]: 5.74; MIC [7]: 4 µg/mL (≈ 11.1 µM); MIC [8]: 1 µg/mL (≈ 2.78 µM)

Question: Which MIC [1] does the source give for `O=C(O)CN[C@H]1CC[C@H](CC(=O)N[C@H]2Cc3cccc(C(=O)O)c3OB2O)CC1` here?
Answer: Its MIC is 8 µg/mL (≈ 19.8 µM).

Question: What about the pIC50 [2] of the same compound?
Answer: The pIC50 was 7.72.

Question: What about the MIC [3] of the same compound?
Answer: Its MIC is 32 µg/mL (≈ 79.2 µM).

Question: What about the pIC50 [4] of the same compound?
Answer: The pIC50 was 5.62.

Question: What about the pIC50 [5] of the same compound?
Answer: Its pIC50 is 8.22.

Question: And the pIC50 [6]?
Answer: The pIC50 was 5.50.

Question: And the MIC [7]?
Answer: The MIC was 16 µg/mL (≈ 39.6 µM).

Question: And the MIC [8]?
Answer: The MIC was 4 µg/mL (≈ 9.9 µM).

Question: Which results are given for `N[C@H]1CC[C@@H](CC(=O)N[C@H]2Cc3cccc(C(=O)O)c3OB2O)CC1`?
Answer: MIC [1]: 16 µg/mL (≈ 46.2 µM); pIC50 [2]: 6.92; MIC [3]: 32 µg/mL (≈ 92.4 µM); pIC50 [4]: 5.78; pIC50 [5]: 8.30; pIC50 [6]: 4.74; MIC [7]: 32 µg/mL (≈ 92.4 µM); MIC [8]: 2 µg/mL (≈ 5.78 µM)

Question: For `NCC(=O)N[C@H]1CC[C@H](CC(=O)N[C@H]2Cc3cccc(C(=O)O)c3OB2O)CC1`, which MIC [1] is on record?
Answer: The MIC was 8 µg/mL (≈ 19.8 µM).

Question: And the pIC50 [2]?
Answer: The pIC50 was 7.47.

Question: What about the MIC [3] of the same compound?
Answer: The MIC was 8 µg/mL (≈ 19.8 µM).

Question: What about the pIC50 [4] of the same compound?
Answer: The pIC50 was 6.23.

Question: What about the pIC50 [5] of the same compound?
Answer: The pIC50 was 8.22.

Question: What about the pIC50 [6] of the same compound?
Answer: The pIC50 was 6.45.

Question: What about the MIC [7] of the same compound?
Answer: The MIC was 8 µg/mL (≈ 19.8 µM).

Question: What about the MIC [8] of the same compound?
Answer: Its MIC is 2 µg/mL (≈ 4.96 µM).

Question: What does the source list for `NCCCN[C@H]1CC[C@H](CC(=O)N[C@H]2Cc3cccc(C(=O)O)c3OB2O)CC1`?
Answer: MIC [1]: 8 µg/mL (≈ 19.8 µM); pIC50 [2]: 7.15; MIC [3]: 4 µg/mL (≈ 9.92 µM); pIC50 [4]: 7.09; pIC50 [5]: 8.30; pIC50 [6]: 6.18; MIC [7]: 0.25 µg/mL (≈ 0.62 µM); MIC [8]: 0.5 µg/mL (≈ 1.24 µM)

Question: Which MIC [1] does the source give for `NCCN[C@H]1CC[C@@H](CC(=O)N[C@H]2Cc3cccc(C(=O)O)c3OB2O)CC1` here?
Answer: The MIC was 8 µg/mL (≈ 20.6 µM).

Question: And the pIC50 [2]?
Answer: Its pIC50 is 7.52.

Question: What about the MIC [3] of the same compound?
Answer: The MIC was 4 µg/mL (≈ 10.3 µM).

Question: And the pIC50 [4]?
Answer: Its pIC50 is 6.89.

Question: And the pIC50 [5]?
Answer: Its pIC50 is 7.46.

Question: And the pIC50 [6]?
Answer: The pIC50 was 6.17.

Question: And the MIC [7]?
Answer: The MIC was 0.5 µg/mL (≈ 1.28 µM).

Question: And the MIC [8]?
Answer: The MIC was 8 µg/mL (≈ 20.6 µM).

Question: What does the source list for `O=C(C[C@H]1CC[C@H](N2CCNCC2)CC1)N[C@H]1Cc2cccc(C(=O)O)c2OB1O`?
Answer: MIC [1]: 16 µg/mL (≈ 38.5 µM); pIC50 [2]: 7.70; MIC [3]: 32 µg/mL (≈ 77.1 µM); pIC50 [4]: 5.82; pIC50 [5]: 8.52; pIC50 [6]: 5.82; MIC [7]: 16 µg/mL (≈ 38.5 µM); MIC [8]: 4 µg/mL (≈ 9.63 µM)

Question: Which results are given for `CS(=O)(=O)NCCN[C@H]1CC[C@H](CC(=O)N[C@H]2Cc3cccc(C(=O)O)c3OB2O)CC1`?
Answer: MIC [1]: 8 µg/mL (≈ 17.1 µM); pIC50 [2]: 7.77; MIC [3]: 8 µg/mL (≈ 17.1 µM); pIC50 [4]: 6.96; pIC50 [5]: 8.22; pIC50 [6]: 6.30; MIC [7]: 16 µg/mL (≈ 34.2 µM); MIC [8]: 4 µg/mL (≈ 8.56 µM)

Question: Which MIC [1] does the source give for `NCCNc1ccc(CC(=O)N[C@H]2Cc3cccc(C(=O)O)c3OB2O)cc1` here?
Answer: Its MIC is 1 µg/mL (≈ 2.61 µM).

Question: And the pIC50 [2]?
Answer: The pIC50 was 7.66.

Question: What about the MIC [3] of the same compound?
Answer: Its MIC is 8 µg/mL (≈ 20.9 µM).

Question: What about the pIC50 [4] of the same compound?
Answer: The pIC50 was 6.31.

Question: And the pIC50 [5]?
Answer: Its pIC50 is 8.30.

Question: What about the pIC50 [6] of the same compound?
Answer: The pIC50 was 6.54.

Question: And the MIC [7]?
Answer: Its MIC is 0.5 µg/mL (≈ 1.3 µM).

Question: And the MIC [8]?
Answer: The MIC was 1 µg/mL (≈ 2.61 µM).

Question: What does the source list for `CNCCN[C@H]1CC[C@H](CC(=O)N[C@H]2Cc3cccc(C(=O)O)c3OB2O)CC1`?
Answer: MIC [1]: 2 µg/mL (≈ 4.96 µM); pIC50 [2]: 7.92; MIC [3]: 0.5 µg/mL (≈ 1.24 µM); pIC50 [4]: 8.70; pIC50 [5]: 7.96; pIC50 [6]: 6.24; MIC [8]: 0.5 µg/mL (≈ 1.24 µM)

Question: With `N=C(N)NCCN[C@H]1CC[C@H](CC(=O)N[C@H]2Cc3cccc(C(=O)O)c3OB2O)CC1` as the compound, how does the MIC [1] read?
Answer: Its MIC is 2 µg/mL (≈ 4.64 µM).

Question: And the pIC50 [2]?
Answer: Its pIC50 is 7.57.

Question: What about the MIC [3] of the same compound?
Answer: Its MIC is 0.06 µg/mL (≈ 0.139 µM).

Question: And the pIC50 [4]?
Answer: Its pIC50 is 7.07.

Question: What about the pIC50 [5] of the same compound?
Answer: The pIC50 was 8.22.

Question: What about the pIC50 [6] of the same compound?
Answer: The pIC50 was 5.80.

Question: And the MIC [7]?
Answer: The MIC was 0.5 µg/mL (≈ 1.16 µM).

Question: And the MIC [8]?
Answer: Its MIC is 1 µg/mL (≈ 2.32 µM).

Question: Which MIC [1] does the source give for `O=C(C[C@H]1CC[C@H](NCc2cnc[nH]2)CC1)N[C@H]1Cc2cccc(C(=O)O)c2OB1O` here?
Answer: Its MIC is 8 µg/mL (≈ 18.8 µM).

Question: What about the pIC50 [2] of the same compound?
Answer: Its pIC50 is 7.44.

Question: What about the MIC [3] of the same compound?
Answer: Its MIC is 8 µg/mL (≈ 18.8 µM).

Question: And the pIC50 [4]?
Answer: Its pIC50 is 6.32.

Question: And the pIC50 [5]?
Answer: The pIC50 was 7.85.

Question: And the pIC50 [6]?
Answer: Its pIC50 is 6.34.

Question: What about the MIC [7] of the same compound?
Answer: The MIC was 1 µg/mL (≈ 2.35 µM).

Question: What about the MIC [8] of the same compound?
Answer: The MIC was 1 µg/mL (≈ 2.35 µM).

Question: With `O=C(C[C@H]1CC[C@H](NCCO)CC1)N[C@H]1Cc2cccc(C(=O)O)c2OB1O` as the compound, how does the MIC [1] read?
Answer: Its MIC is 2 µg/mL (≈ 5.12 µM).

Question: And the pIC50 [2]?
Answer: The pIC50 was 7.77.

Question: What about the MIC [3] of the same compound?
Answer: Its MIC is 0.5 µg/mL (≈ 1.28 µM).

Question: What about the pIC50 [4] of the same compound?
Answer: The pIC50 was 5.85.

Question: And the pIC50 [5]?
Answer: Its pIC50 is 8.00.

Question: And the pIC50 [6]?
Answer: Its pIC50 is 5.12.

Question: What about the MIC [7] of the same compound?
Answer: The MIC was 4 µg/mL (≈ 10.2 µM).

Question: What about the MIC [8] of the same compound?
Answer: Its MIC is 2 µg/mL (≈ 5.12 µM).

Source: ChEMBL document CHEMBL4354828, “Discovery of Taniborbactam (VNRX-5133): A Broad-Spectrum Serine- and Metallo-β-lactamase Inhibitor for Carbapenem-Resistant Bacterial Infections” (J Med Chem, 2020)
